Data from ChEMBL document CHEMBL5038578, “Design, Synthesis, and Biological Evaluation of Peptidomimetic Aldehydes as Broad-Spectrum Inhibitors against Enterovirus and SARS-CoV-2” (J Med Chem, 2022).

How the values were obtained:
[1] = Inhibition of Human enterovirus 71 3C-like protease expressed in Escherichia coli BL21 (DE3) cells using Dacyl-KTSAVLQSGFRKMEEdans as fluorogenic substrate incubated for 10 mins by FRET assay; design: species or system Enterovirus A71
In short: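 EV71 3Cpro expressed with N-terminal His-SUMO2 tag, tag cut by SENP2, then purified on Ni-NTA, Q-Sepharose and Superdex200. Enzyme at 5 μM final, preincubated 10 min with serial compound dilutions in 25 mM Tris pH 8.0, 150 mM NaCl, 10% glycerol. Fluorescence read at ex 340/em 490 nm. IC50 (mean ± SD, ≥3 experiments) by nonlinear regression.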

[2] = Cytotoxicity against human RD cells assessed as reduction in cell viability measured after 4 days by MTS/PMS assay; format: toxicity, cell-based; conditions: time 4 day
[3] = tested on: Enterovirus A71; test: Antiviral activity against Human enterovirus 71 BrCr infected in human RD cells assessed as reduction in virus-induced cytopathic effect incubated for 4 days by MTS/PMS assay; format: functional, organism-based; conditions: Enterovirus A, 96 h
In short: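 RD cells (2.5 × 10^4/well) adhered overnight, then infected with EV71 BrCr and given serial compound dilutions. Incubated 4 days, until full CPE in virus controls. Viability by MTS/PMS, absorbance at 498 nm after 1–2 h at 37 °C. Normalised to infected and uninfected untreated controls; EC50 by curve fitting.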

[4] = tested on: Coxsackievirus A21; test: Antiviral activity against Human coxsackievirus A21 infected in HeLa cells assessed as reduction in virus-induced cytopathic effect incubated for 3 days by MTS/PMS assay; format: functional, organism-based; conditions: Enterovirus C, 72 h
[5] = tested on: rhinovirus B14; test: Antiviral activity against wild type Human rhinovirus B14 infected in HeLa cells assessed as reduction in virus-induced cytopathic effect incubated for 3 days by MTS/PMS assay; format: functional, organism-based; conditions: Rhinovirus B, 72 h
[6] = tested on: rhinovirus A2; test: Antiviral activity against wild type Rhinovirus-A02 infected in HeLa cells assessed as reduction in virus-induced cytopathic effect incubated for 3 days by MTS/PMS assay; format: functional, cell-based; conditions: Rhinovirus A, 72 h
[7] = tested on: enterovirus D68; test: Antiviral activity against Human enterovirus 68 infected in HeLa cells assessed as reduction in virus-induced cytopathic effect incubated for 4 days by MTS/PMS assay; format: functional, organism-based; conditions: Enterovirus D, 96 h
[8] = tested on: Coxsackievirus B3; test: Antiviral activity against Human coxsackievirus B3 infected in Vero cells assessed as reduction in plaque formation treated 2 hrs post viral infection and measured 3 to 4 days post-infection by Giemsa staining based plaque reduction assay; format: functional, organism-based; conditions: Enterovirus B
[9] = Half life in CD1 mouse at 5 mg/kg, sc measured after 24 hrs by LC-MS/MS analysis; format: ADME, organism-based; conditions: in vivo
In short: (§1)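 Male CD-1 mice, n = 3 per group. Compound given in DMSO/EtOH/PEG300/NaCl (5:5:40:50, v/v/v/v) at 20 mg/kg ip, 5 mg/kg sc or 5 mg/kg iv. Blood sampled at 0.05, 0.25, 0.75, 2, 4, 8 and 24 h after dosing. Compound concentration in serum quantified by LC-MS/MS.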

[10] = Half life in CD1 mouse at 5 mg/kg, iv measured after 24 hrs by LC-MS/MS analysis; format: ADME, organism-based; conditions: in vivo; in short: as §1
[11] = Cmax in CD1 mouse at 20 mg/kg, ip measured after 24 hrs by LC-MS/MS analysis; format: ADME, organism-based; design: route intraperitoneal, time 24 hrs, dose 20 mg/kg; conditions: in vivo; in short: as §1
[12] = AUC (0 to infinity) in CD1 mouse at 5 mg/kg, sc measured after 24 hrs by LC-MS/MS analysis; format: ADME, organism-based; design: route subcutaneous, time 24 hrs, dose 5 mg/kg; conditions: in vivo; in short: as §1
[13] = AUClast in CD1 mouse at 5 mg/kg, sc measured after 24 hrs by LC-MS/MS analysis; format: ADME, organism-based; design: route subcutaneous, dose 5 mg/kg, time 24 hrs; conditions: in vivo; in short: as §1
[14] = AUClast in CD1 mouse at 5 mg/kg, iv measured after 24 hrs by LC-MS/MS analysis; format: ADME, organism-based; design: route intravenous, time 24 hrs, dose 5 mg/kg; conditions: in vivo; in short: as §1
[15] = Inhibition of SARS-CoV2 3C-like protease expressed in Escherichia coli BL21 (DE3) cells using Mca-AVLQSGFR-Lys(Dnp)-Lys-NH2 as fluorogenic substrate incubated for 10 mins by FRET assay; design: species or system Severe acute respiratory syndrome coronavirus 2
[16] = AUClast in CD1 mouse at 20 mg/kg, ip measured after 24 hrs by LC-MS/MS analysis; format: ADME, organism-based; design: route intraperitoneal, time 24 hrs, dose 20 mg/kg; conditions: in vivo; in short: as §1
[17] = Tmax in CD1 mouse at 5 mg/kg, sc measured after 24 hrs by LC-MS/MS analysis; format: ADME, organism-based; conditions: in vivo; in short: as §1
[18] = Cmax in CD1 mouse at 5 mg/kg, sc measured after 24 hrs by LC-MS/MS analysis; format: ADME, organism-based; design: route subcutaneous, time 24 hrs, dose 5 mg/kg; conditions: in vivo; in short: as §1
[19] = AUC (0 to infinity) in CD1 mouse at 20 mg/kg, ip measured after 24 hrs by LC-MS/MS analysis; format: ADME, organism-based; design: route intraperitoneal, dose 20 mg/kg, time 24 hrs; conditions: in vivo; in short: as §1
[20] = tested on: SARS-CoV-2; test: Antiviral activity against SARS Cov-2 infected in Vero E6 cells assessed as reduction in viral RNA replication measured 24 hrs post infection by qRT-PCR analysis; format: functional, organism-based; conditions: Severe acute respiratory syndrome coronavirus 2, Vero C1008, 24 h
[21] = Clearance in CD1 mouse at 5 mg/kg, iv measured after 24 hrs by LC-MS/MS analysis; format: ADME, organism-based; conditions: in vivo; in short: as §1
[22] = Cytotoxicity against African green monkey Vero E6 cells assessed as reduction in cell viability incubated for 24 hrs by CCK8 assay; format: toxicity, cell-based, Vero C1008; conditions: chlorocebus sabaeus
In short: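 Vero E6 cells (2 × 10^4/well) exposed to graded compound concentrations for 24 h. Relative surviving cell number measured by CCK-8.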

[23] = Half life in CD1 mouse at 20 mg/kg, ip measured after 24 hrs by LC-MS/MS analysis; format: ADME, organism-based; conditions: in vivo; in short: as §1
[24] = Mean residence time in CD1 mouse at 5 mg/kg, sc measured after 24 hrs by LC-MS/MS analysis; format: ADME, organism-based; conditions: in vivo; in short: as §1
[25] = AUC (0 to infinity) in CD1 mouse at 5 mg/kg, iv measured after 24 hrs by LC-MS/MS analysis; format: ADME, organism-based; design: route intravenous, dose 5 mg/kg, time 24 hrs; conditions: in vivo; in short: as §1
[26] = Tmax in CD1 mouse at 20 mg/kg, ip measured after 24 hrs by LC-MS/MS analysis; format: ADME, organism-based; conditions: in vivo; in short: as §1
[27] = Mean residence time in CD1 mouse at 5 mg/kg, iv measured after 24 hrs by LC-MS/MS analysis; format: ADME, organism-based; conditions: in vivo; in short: as §1
[28] = Volume of distribution at steady state in CD1 mouse at 5 mg/kg, iv measured after 24 hrs by LC-MS/MS analysis; format: ADME, organism-based; conditions: in vivo, read-out: Vdss; in short: as §1
[29] = Mean residence time in CD1 mouse at 20 mg/kg, ip measured after 24 hrs by LC-MS/MS analysis; format: ADME, organism-based; conditions: in vivo; in short: as §1

CCOC(=O)/C=C/[C@H](C[C@@H]1CCNC1=O)NC(=O)[C@H](Cc1ccc(F)cc1)NC(=O)[C@@H](NC(=O)c1cc(C)on1)C(C)C
IC50 [1]: 1.89 µM | CC50 at 96 h [2]: > 100 µM | EC50 [3]: 0.011 µM

O=C[C@H](C[C@@H]1CCNC1=O)NC(=O)[C@H](Cc1ccccc1)NC(=O)/C=C/c1ccccc1
IC50 [1]: 4.57 µM | CC50 at 96 h [2]: > 100 µM | EC50 [3]: 0.1 µM | EC50 [4]: 1.73 µM | EC50 [5]: 1.19 µM | EC50 [6]: 6.6 µM | EC50 [7]: 0.08 µM | EC50 [8]: 15.9 µM

Cc1cc(C(=O)N[C@@H](Cc2ccccc2)C(=O)N[C@H](C=O)C[C@@H]2CCNC2=O)no1
IC50 [1]: 2.09 µM | CC50 at 96 h [2]: > 100 µM | EC50 [3]: 0.32 µM

O=C[C@H](C[C@@H]1CCNC1=O)NC(=O)[C@H](Cc1ccccc1)NC(=O)c1cc2ccccc2[nH]1
half-life [9]: 4.96 h | IC50 [1]: 2.36 µM | half-life [10]: 5.85 h | Cmax [11]: 14600 ng/mL | AUC(0-inf) [12]: 3580 ng·h/mL | AUC(0-t) at 24 h [13]: 3570 ng·h/mL | AUC(0-t) at 24 h [14]: 1730 ng·h/mL | IC50 [15]: 0.034 µM | AUC(0-t) at 24 h [16]: 16000 ng·h/mL | Tmax [17]: 0.58 h | Cmax [18]: 2760 ng/mL | AUC(0-inf) [19]: 16100 ng·h/mL | CC50 at 96 h [2]: > 100 µM | EC50 [20]: 0.29 µM | EC50 [3]: 0.03 µM | EC50 [4]: 0.43 µM | clearance [21]: 48 mL/min/kg | CC50 at 24 h [22]: 809 µM | half-life [23]: 5.36 h | EC50 [5]: 0.81 µM | MRT [24]: 1.34 h | AUC(0-inf) [25]: 1740 ng·h/mL | Tmax [26]: 0.25 h | EC50 [6]: 1.62 µM | MRT [27]: 1.42 h | EC50 [7]: 0.03 µM | EC50 [8]: 4.19 µM | Vd [28]: 4.12 L/kg | MRT [29]: 1.69 h

O=C[C@H](C[C@@H]1CCNC1=O)NC(=O)[C@H](Cc1ccccc1)NC(=O)c1cccc2c1OCCO2
IC50 [1]: 3.01 µM | IC50 [15]: 0.097 µM | CC50 at 96 h [2]: > 100 µM | EC50 [20]: 8.21 µM | EC50 [3]: 0.77 µM | CC50 at 24 h [22]: > 1000 µM

O=C[C@H](C[C@@H]1CCNC1=O)NC(=O)[C@H](Cc1ccccc1)NC(=O)c1cn2cc(Br)ccc2n1
IC50 [1]: 1.62 µM | CC50 at 96 h [2]: > 100 µM | EC50 [3]: 0.36 µM

O=C[C@H](C[C@@H]1CCNC1=O)NC(=O)[C@H](Cc1ccccc1)NC(=O)c1cncc(F)c1
IC50 [1]: 2.02 µM | CC50 at 96 h [2]: > 100 µM | EC50 [3]: 0.47 µM

O=C[C@H](C[C@@H]1CCNC1=O)NC(=O)[C@H](Cc1ccccc1)NC(=O)c1ccc2c(c1)OCCO2
IC50 [1]: 2.21 µM | CC50 at 96 h [2]: > 100 µM | EC50 [3]: 0.3 µM

O=C[C@H](C[C@@H]1CCNC1=O)NC(=O)[C@H](Cc1ccccc1)NC(=O)C1=Cc2cc(Cl)ccc2OC1
IC50 [1]: 4.34 µM | IC50 [15]: 0.12 µM | CC50 at 96 h [2]: 16.4 µM | EC50 [20]: 0.25 µM | EC50 [3]: 0.07 µM | CC50 at 24 h [22]: 299 µM

Cc1nc2ccccc2nc1C(=O)N[C@@H](Cc1ccccc1)C(=O)N[C@H](C=O)C[C@@H]1CCNC1=O
IC50 [1]: 3.04 µM | IC50 [15]: 0.065 µM | CC50 at 96 h [2]: > 100 µM | EC50 [20]: 0.44 µM | EC50 [3]: 0.37 µM | CC50 at 24 h [22]: 603 µM

COC(=O)/C=C/[C@H](C[C@@H]1CCNC1=O)NC(=O)[C@H](Cc1ccccc1)NC(=O)/C=C/c1ccccc1
IC50 [1]: 1.73 µM | CC50 at 96 h [2]: > 100 µM | EC50 [3]: 1.21 µM | EC50 [4]: 3.62 µM | EC50 [5]: 1.65 µM | EC50 [6]: 1.68 µM | EC50 [7]: 0.1 µM | EC50 [8]: 77.7 µM
